Experimental data pooled from the literature.
Target: Tyrosine-protein kinase Tec (TEC, Homo sapiens, UniProt P42680)
Sequence (P42680 1-631, as in one of the studies): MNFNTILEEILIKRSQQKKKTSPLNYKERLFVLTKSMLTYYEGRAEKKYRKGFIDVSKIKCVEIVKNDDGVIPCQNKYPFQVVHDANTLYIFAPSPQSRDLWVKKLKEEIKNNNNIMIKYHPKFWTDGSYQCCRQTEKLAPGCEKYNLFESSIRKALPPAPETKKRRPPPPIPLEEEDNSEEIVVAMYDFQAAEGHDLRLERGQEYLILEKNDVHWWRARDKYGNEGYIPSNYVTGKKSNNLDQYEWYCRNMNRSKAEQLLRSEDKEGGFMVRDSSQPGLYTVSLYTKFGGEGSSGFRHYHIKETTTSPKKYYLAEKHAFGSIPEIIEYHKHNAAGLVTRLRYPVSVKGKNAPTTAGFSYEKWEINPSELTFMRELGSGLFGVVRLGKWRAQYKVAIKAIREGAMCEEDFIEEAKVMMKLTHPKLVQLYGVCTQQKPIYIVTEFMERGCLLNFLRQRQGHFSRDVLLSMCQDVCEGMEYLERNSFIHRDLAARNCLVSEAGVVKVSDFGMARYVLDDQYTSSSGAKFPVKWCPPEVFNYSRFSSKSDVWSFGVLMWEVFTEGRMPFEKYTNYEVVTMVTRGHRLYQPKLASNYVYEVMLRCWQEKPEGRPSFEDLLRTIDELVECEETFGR

SMILES | observed | technique | tested at | remaining binding
CN(c1nccc(-c2cnn3ncccc23)n1)C1CC1 | binding | – | 1 µM | 100%
O=C(Nc1c[nH]nc1C(=O)NC1CCNCC1)c1cc(F)cc(F)c1 | binding | competition with immobilised ligand | 1 µM | 100%
CC1CCCN1c1nccc(-c2cnn3ncccc23)n1 (stereo not drawn) | binding | – | 1 µM | 100%
FC(F)(F)Oc1cccc(-c2cnc3ccc(-c4ccncc4)nn23)c1 | binding | competition with immobilised ligand | 5 µM | 99%
O=C(c1ccc(Nc2nccc(-c3cc4ccccc4s3)n2)cc1)N1CCC(N2CCCC2)CC1 | binding | competition with immobilised ligand | 1 µM | 100%
COc1ncc2cc3ccccc3nc2c1C#N | binding | competition with immobilised ligand | 5 µM | 100%
COc1cnc(Nc2cccc(S(N)(=O)=O)c2)nc1N1CCN(c2ccccc2)C(=O)C1 | binding | competition with immobilised ligand | 1 µM | 100%
N[C@@H]1CCN(c2nccc(-c3cnn4ncccc34)n2)C1 | binding | – | 1 µM | 95%
CCCCN(CCCC)C(=O)CN1C[C@@H](c2cc(OC)c3c(c2)OCO3)[C@H](C(=O)O)[C@H]1CC(C)(C)CCC | cell-free assay | competition with immobilised ligand | 1 µM | 100%
c1cnn2ncc(-c3ccnc(N4CCC45COC5)n3)c2c1 | binding | – | 1 µM | 99%
CS(=O)(=O)c1cc(C2(NC(=O)c3cncc4c3cnn4-c3ccc(F)cc3)CC2)ccn1 | cell-free assay | competition with immobilised ligand | 1 µM | 99%
Cc1cnn2ncc(-c3ccnc(N(C)C)n3)c2c1 | binding | – | 1 µM | 100%
O=C(NCCCN1CCOCC1)c1ccc(Nc2ncc(Cl)c(-c3ccc(Cl)s3)n2)cc1 | binding | competition with immobilised ligand | 1 µM | 100%
O=c1nc(-c2ccccn2)sc2ccccc12 | binding | competition with immobilised ligand | 1 µM | 82%
O=C(c1ccc(Nc2ncc(Cl)c(-c3cc4ccccc4s3)n2)cc1)N1CCC(N2CCCC2)CC1 | binding | competition with immobilised ligand | 1 µM | 99%
CCC(=O)N[C@H]1CC[C@@H](C(=O)N(C)c2ccc(-c3nc4ccccc4o3)cc2)C1 | cell-free assay | competition with immobilised ligand | 1 µM | 100%
CN(CCCC(F)(F)F)c1nccc(-c2cnn3ncccc23)n1 | binding | – | 1 µM | 97%
CCS(=O)(=O)c1cc2cc(C[C@@](O)(CC(C)(C)c3ccc(F)cc3C(N)=O)C(F)(F)F)[nH]c2cn1 | cell-free assay | competition with immobilised ligand | 1 µM | 100%
C=CC(=O)N1CCC(C(=O)NCC(=O)N2CCN(c3nc(-c4cnc(N)nc4C(F)F)nc(N4CCOCC4)n3)CC2)CC1 | binding | competition with immobilised ligand | 1 µM | 99%
O=C(O)[C@H]1[C@H](Cn2nnc3ccccc3c2=O)CC[C@@H]1C(=O)c1ccc(OCCC2CCOCC2)cc1 | binding | competition with immobilised ligand | 1 µM | 100%
c1cncc(-c2cccc(Nc3nccc(NC4CCCCC4)n3)c2)c1 | binding | competition with immobilised ligand | 10 µM | 94%
